{"source": "PubChem BioAssay AID588478", "about": "(ICCB-Longwood Screening Facility, Harvard Medical School, 2011)", "note": "Screen size: about 330,000 compounds; about 1,100 (0.33%) were called active. The sample holds actives, similar compounds and a random draw of the others, so the mix is not that of the screen. A number with no mark means an inactive call.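 The calls were made as follows: active = mean inhibition over replicate wells above about 20% (limit read from the data); inactive = the rest.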"}
{"target": "Ubiquitin carboxyl-terminal hydrolase isozyme L5 (Homo sapiens) (UniProt Q9Y5K5)", "sequence (Q9Y5K5 whole entry, looked up)": "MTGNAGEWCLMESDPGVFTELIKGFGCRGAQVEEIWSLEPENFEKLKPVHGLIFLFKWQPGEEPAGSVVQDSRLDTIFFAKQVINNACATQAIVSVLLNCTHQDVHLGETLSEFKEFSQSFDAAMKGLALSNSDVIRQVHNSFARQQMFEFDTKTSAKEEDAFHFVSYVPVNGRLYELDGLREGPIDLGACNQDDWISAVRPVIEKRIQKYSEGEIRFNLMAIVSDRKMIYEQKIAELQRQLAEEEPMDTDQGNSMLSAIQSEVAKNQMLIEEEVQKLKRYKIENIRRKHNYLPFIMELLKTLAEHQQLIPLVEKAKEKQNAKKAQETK", "assay": "inhibitors of human UCH37 deubiquitinase, primary screen, biochemical, Ub-AMC cleavage, fluorescence (AID 588478);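 also: 0% = compound-free wells with enzyme and 100% = wells lacking proteasome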", "conditions": "purified proteasome/UCH37, Ub-AMC cleavage fluorescence; stronger effect = higher value; concentration not given here", "summary_of_the_method": "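assay system = human UCH37 enzyme supplied as purified proteasome complex | amount = proteasome at 0.15 nM in the dispensed enzyme solution | schedule = 30 min compound-proteasome preincubation then 25 min substrate reaction, room temperature | measured by = fluorescence, ex 355 nm, em 460 nm | benchmarks = no-proteasome wells (full inhibition) and compound-free wells (no inhibition)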"}
{"compound": "O=C(NN=C/C(Br)=C/c1ccccc1)NC1CCCCC1", "inhibition": "4.04%"}
{"compound": "Cc1nnc(SCC(=O)N(C(C)C)C(C)C)nc1C", "inhibition": "32.8% (active)"}
{"compound": "O=[N+]([O-])c1ccc(N(CCO)Cc2ccccc2)c([N+](=O)[O-])c1", "inhibition": "6.59%"}
{"compound": "CC(=O)CC(CC(=O)NC1CCCCC1)c1ccccc1", "note": "(stereo not given)", "inhibition": "3.65%"}
{"compound": "CC[n+]1cc(C)ccc1/C=C/c1ccc(N(C)C)cc1", "inhibition": "20.6% (active)"}
{"compound": "COc1ccccc1/C=C/C=NN1CCN(Cc2ccc(Cl)cc2)CC1", "inhibition": "5.57%"}
{"compound": "CCN1C(=O)CSC1=NS(=O)(=O)c1ccc(Cl)cc1", "inhibition": "-0.232%"}
{"compound": "O=C(NN=Cc1cccs1)c1cc(-c2ccc(Cl)s2)[nH]n1", "inhibition": "4.08%"}
{"compound": "CCN1/C(=C\\c2ccc3ccccc3[n+]2CC)Sc2cc(C)ccc21", "inhibition": "4.94%"}
{"compound": "CC(=NNC(=O)c1ccc2c(c1)OCO2)c1ccc(O)cc1", "inhibition": "3.15%"}
{"compound": "Cc1[nH]c2ccccc2c1/C=C(/C#N)C(=O)NC(C)C", "inhibition": "11.3%"}
{"compound": "CCOC(=O)c1ccccc1OC(=O)Oc1ccccc1C(=O)OCC", "inhibition": "2.7%"}
{"compound": "CCCn1nc(Oc2nc(NC(C)C)nc(N(C)C)n2)ccc1=O", "inhibition": "6.24%"}
{"compound": "O=C(NN=Cc1sc(N2CCCCC2)nc1-c1cccs1)C1CC1", "inhibition": "-4.87%"}
{"compound": "CSc1cc(C=NO)c(SC)s1", "inhibition": "3.15%"}
{"compound": "Cc1nc(NC(=O)C2CCCCC2)sc1C", "inhibition": "1.92%"}
{"compound": "COc1ccc(Br)cc1C=Nn1c(COc2ccccc2)n[nH]c1=S", "inhibition": "3.72%"}
{"compound": "O=C(/C=C/c1ccccc1)c1ccoc1", "inhibition": "35.8% (active)"}
{"compound": "Cc1cccc(-c2cc(C(=O)NN=Cc3cccnc3)c3ccccc3n2)c1", "inhibition": "1.54%"}
{"compound": "CC(=N/N=C1/NC(=O)C(CC(=O)NCc2ccccc2)S1)C(C)C", "note": "(stereo not given)", "inhibition": "3.63%"}
{"compound": "C/C(C=NNC(=O)c1ccc2nc[nH]c2c1)=C/c1ccccc1", "inhibition": "5.71%"}
{"compound": "CCC(C)C(C)=NNC(=O)c1ccc(COc2ccc(Cl)c(C)c2)cc1", "note": "(stereo not given)", "inhibition": "1.66%"}
{"compound": "COc1cc(OC)cc(C(=O)NN=Cc2ccoc2)c1", "inhibition": "1.2%"}
{"compound": "CCN1C[C@@H]2[C@@H]3C(=O)N(Cc4ccccc4)C(=O)[C@@H]3[C@](Cc3ccccc3)(C(=O)OC)N2C1=NC1CCCCC1", "inhibition": "-0.224%"}
{"compound": "N#CCC(=O)NN=Cc1cn(Cc2cccc3ccccc23)c2ccccc12", "inhibition": "1.26%"}
{"compound": "COc1ccc(C=NNC(=O)CSCC(=O)Nc2ccccc2)cc1", "inhibition": "2.55%"}
{"compound": "CCC(=O)/C=C1\\Sc2ccccc2N1CC", "inhibition": "23.7% (active)"}
{"compound": "CCOC(=O)c1cc(C(C)=NOC(=O)c2ccc(C(C)(C)C)cc2)on1", "inhibition": "4.76%"}
{"compound": "CCOC(=O)N1CCN(C(=O)Cc2ccc(-n3c(=S)[nH]c4ccccc4c3=O)cc2)CC1", "inhibition": "2.68%"}
{"compound": "Oc1ccc(C=NNC(=S)Nc2cccnc2)c(O)c1O", "inhibition": "22.7% (active)"}
{"compound": "O=C(CNC(=O)c1cccc(Cl)c1)NN=Cc1cccnc1", "inhibition": "3.41%"}
{"compound": "CCCC=NNc1nnc(Cc2ccc(OC)c(OC)c2)c(=O)[nH]1", "inhibition": "2.12%"}
{"compound": "O=C(CN1C(=O)c2ccccc2S1(=O)=O)NC1CCCCC1", "inhibition": "0.614%"}
{"compound": "Cn1nnnc1SCC(=O)N1CCN(C(c2ccccc2)c2ccccc2)CC1", "inhibition": "2.55%"}
{"compound": "CN(C)/C=C(\\C#N)C(=O)NN=Cc1ccccc1", "inhibition": "6.55%"}
{"compound": "Cc1ccc(C=NNC(=O)CSc2nc3ccccc3c(=O)n2-c2ccccc2)s1", "inhibition": "4.54%"}
{"compound": "COc1nc(N(C)C)nc(N2CC(=O)N(CCNS(=O)(=O)c3ccc(C)cc3)C2=N)n1", "inhibition": "-1.6%"}
{"compound": "O=C(OCC(=O)N1CCN(c2ccccc2)CC1)c1ccc([N+](=O)[O-])s1", "inhibition": "61.3% (active)"}
{"compound": "Cc1ccc(C=NNC(=O)c2cc([N+](=O)[O-])cc([N+](=O)[O-])c2)o1", "inhibition": "5.25%"}
{"compound": "COC(=O)[C@H](C)[C@H]1C[C@]1(C)[C@H](NC(=O)OCc1ccccc1)c1ccccc1", "inhibition": "31% (active)"}
{"compound": "COC(=O)[C@H](Cc1ccccc1)NC(=O)[C@@H]1C[C@H]1[C@@H](NC(=O)OCc1ccccc1)c1ccccc1", "inhibition": "1.36%"}
{"compound": "COc1ccc(/C(O)=C2/C(=O)C(=O)N(CCCN(C)C)C2c2ccccc2)cc1OC", "note": "(stereo not given)", "inhibition": "8.49%"}
{"compound": "N#C/C(=C/c1ccc(N2CCOCC2)o1)C(=O)N1CCOCC1", "inhibition": "33.4% (active)"}
{"compound": "O=C(c1ccc(-n2cnnn2)cc1)N1CCN(C(c2ccccc2)c2ccccc2)CC1", "inhibition": "26.6% (active)"}
{"compound": "COc1ccc(C(C)=NNC(=O)c2ccc(N(C)C)cc2)cc1", "inhibition": "3.67%"}
{"compound": "COc1ccc(C(C)=NNC(=O)CN(c2ccc(OC)cc2)S(=O)(=O)c2ccccc2)cc1", "inhibition": "3.13%"}
{"compound": "N#Cc1c2c(c(-c3ccccc3)[nH]c1=O)CCCC2", "inhibition": "-49.7%"}
{"compound": "Cc1ccc(C=NNC(=O)CNC(=O)COc2ccccc2)o1", "inhibition": "6.97%"}
{"compound": "CC(C)CC[n+]1ccn(C2=C([O-])c3ccccc3C(=O)/C2=N\\S(=O)(=O)c2ccccc2)c1", "inhibition": "32.4% (active)"}
{"compound": "CN(CC(=O)Nc1ccc(F)cc1)C(=O)c1ccc(-c2ccc(Cl)cc2)o1", "inhibition": "-0.892%"}
{"compound": "CC(C)COc1ccc(C(=O)OCC(=O)NCCC2=CCCCC2)cc1", "inhibition": "1.87%"}
{"compound": "O=C(NN=Cc1cccnc1)c1cccc(N2CCCC2=O)c1", "inhibition": "2.39%"}
{"compound": "S=c1[nH]nc(-c2ccccc2)n1N=Cc1ccc(-c2ccccc2Cl)o1", "inhibition": "5.56%"}
{"compound": "CCN(CC)CCn1c2ccc(Cl)cc2c2nc(C)sc21", "inhibition": "7.52%"}
{"compound": "CCOc1ccc(C=NNC(=O)CN2CCCCC2)cc1OCC", "inhibition": "4.23%"}
{"compound": "CC(C)(C)n1c(=O)[nH]c2c(c1=O)CCC2", "inhibition": "-4.38%"}
{"compound": "CCOC(=O)c1cccc(NC(=O)CCOc2ccccc2)c1", "inhibition": "0.512%"}
{"compound": "C[C@H](NC(=O)c1ccccc1Cl)C(=O)OCC(=O)N1CCN(c2ccccc2)CC1", "inhibition": "0.507%"}
{"compound": "Cc1cc(N2C(=O)C(=O)/C(=C(/O)c3ccc(Cl)cc3)C2c2cccc(Br)c2)no1", "note": "(stereo not given)", "inhibition": "6.56%"}
{"compound": "CN(C)c1ccc(C=NNC(=O)c2nonc2N)cc1[N+](=O)[O-]", "inhibition": "20.3% (active)"}
